This note sets out measurements from ChEMBL document CHEMBL4602720, “Degradation versus Inhibition: Development of Proteolysis-Targeting Chimeras for Overcoming Statin-Induced Compensatory Upregulation of 3-Hydroxy-3-methylglutaryl Coenzyme A Reductase” (J Med Chem, 2020).

The source made the active and inactive calls. The calls are words filed in the database; no cut-off is given here.

Experiment [1] deals with T1, Protein cereblon/3-hydroxy-3-methylglutaryl-coenzyme A reductase (Cricetulus griseus) (UniProt P00347+G3H338). The experiment can be described thus: Protac activity at CRBN/HMGCR in Insig-1/Insig-2 deficient Chinese hamster SRD15 cells assessed as HMGCR level at 3 uM after 16 hrs by immunoblotting analysis (reference value: 1). The procedure, abridged: (§1)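 Dose-response in SRD15 cells in Medium A with 5% FBS, 16 h treatment, DMSO final 0.1% or lower. RIPA lysates immunoblotted for HMGCR. HMGCR densitometry normalized to actin, with the DMSO group set to 1. Three repeats. DC50 is taken from a dose-response fit of the semi-quantitative blots, mean of 3 independent experiments.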
A general note: A western blot detects proteins with antibodies after separation by electrophoresis.

Experiment [2] has as its target T2, Sterol regulatory element-binding protein 2 (Mus musculus) (UniProt Q3U1N2).
T2 sequence (whole entry): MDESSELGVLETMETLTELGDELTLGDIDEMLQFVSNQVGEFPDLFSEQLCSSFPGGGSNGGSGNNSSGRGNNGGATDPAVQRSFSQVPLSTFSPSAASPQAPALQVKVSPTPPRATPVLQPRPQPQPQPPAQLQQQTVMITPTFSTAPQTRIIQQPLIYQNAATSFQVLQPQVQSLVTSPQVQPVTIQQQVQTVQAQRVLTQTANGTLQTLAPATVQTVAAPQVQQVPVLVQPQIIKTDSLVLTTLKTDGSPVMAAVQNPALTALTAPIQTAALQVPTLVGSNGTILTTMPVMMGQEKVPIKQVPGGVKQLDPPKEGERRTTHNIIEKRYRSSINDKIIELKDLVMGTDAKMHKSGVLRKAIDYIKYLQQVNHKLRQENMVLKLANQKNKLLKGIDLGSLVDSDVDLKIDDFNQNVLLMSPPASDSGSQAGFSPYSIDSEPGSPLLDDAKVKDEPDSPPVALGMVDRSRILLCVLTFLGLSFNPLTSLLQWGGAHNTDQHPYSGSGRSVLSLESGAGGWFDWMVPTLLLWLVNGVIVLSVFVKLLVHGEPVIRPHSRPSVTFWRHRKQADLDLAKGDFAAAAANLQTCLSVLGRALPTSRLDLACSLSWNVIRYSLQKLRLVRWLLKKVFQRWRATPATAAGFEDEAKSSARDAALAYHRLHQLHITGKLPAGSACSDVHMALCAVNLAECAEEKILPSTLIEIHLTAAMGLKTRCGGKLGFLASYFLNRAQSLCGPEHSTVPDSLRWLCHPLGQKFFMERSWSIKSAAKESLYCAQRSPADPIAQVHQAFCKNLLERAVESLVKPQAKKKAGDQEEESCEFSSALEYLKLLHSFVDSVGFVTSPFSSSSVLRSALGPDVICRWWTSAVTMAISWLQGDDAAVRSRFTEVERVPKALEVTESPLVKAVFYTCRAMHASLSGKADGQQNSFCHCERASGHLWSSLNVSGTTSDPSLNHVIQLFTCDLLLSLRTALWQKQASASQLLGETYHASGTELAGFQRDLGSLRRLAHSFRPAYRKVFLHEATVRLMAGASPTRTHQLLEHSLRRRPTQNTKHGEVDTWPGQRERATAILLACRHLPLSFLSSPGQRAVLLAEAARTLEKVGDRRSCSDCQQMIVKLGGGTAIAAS
Kind of experiment: Activation of SREBP2 pathway in mouse primary hepatocytes assessed as increase in LDLR mRNA expression at 0.3 to 1 uM afer 16 hrs by quantitative real-time PCR analysis. In kind it is cell-based.

The target in experiment [3] is T2, Sterol regulatory element-binding protein 2 (Mus musculus). The experiment can be described thus: Activation of SREBP2 pathway in mouse primary hepatocytes assessed as increase in HMGCR mRNA expression at 0.3 to 1 uM afer 16 hrs by quantitative real-time PCR analysis. In kind it is cell-based. On the technique in general: In qPCR the cycle at which signal appears reflects the starting amount.

Experiment [4] has as its target T3, Protein cereblon/3-hydroxy-3-methylglutaryl-coenzyme A reductase (Homo sapiens) (UniProt P04035+Q96SW2). Kind of experiment: Protac activity at human Flag-tagged CRBN/T7-tagged HMGCR expressed in Chinese hamster SRD15 cells transfected with HA-tagged ubiquitin assessed as increase in HMGCR immunoprecipitation 1 uM incubated for 16 hrs followed by pomalidomide addition addition and measured after 5 hrs in presence of MG132 by Western blot analysis. The experiment is classed as cell-based.

Experiment [5] has as its target T3, Protein cereblon/3-hydroxy-3-methylglutaryl-coenzyme A reductase (Homo sapiens). The experiment can be described thus: Protac activity at human Flag-tagged CRBN/T7-tagged HMGCR expressed in Chinese hamster SRD15 cells transfected with HA-tagged ubiquitin assessed as increase in HMGCR immunoprecipitation 1 uM incubated for 16 hrs followed by atorvastatin addition addition and measured after 5 hrs in presence of MG132 by Western blot analysis. In kind it is cell-based.

For experiment [6], the target named is T1, Protein cereblon/3-hydroxy-3-methylglutaryl-coenzyme A reductase (Cricetulus griseus). The experiment can be described thus: Protac activity at CRBN/HMGCR in Insig-1/Insig-2 deficient Chinese hamster SRD15 cells assessed as induction of HMGCR degradation after 16 hrs by immunoblotting analysis. The procedure, abridged: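 SRD15 cells treated with compound at varying concentrations for 16 h, final DMSO ≤0.1%; RIPA lysates (Lowry protein) immunoblotted for HMGCR, densitometry normalized to actin, DMSO set to 1; DC50 = concentration giving 50% loss versus DMSO, fitted to dose-response curve, mean of 3 independent experiments.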

Experiment [7] shares this target. Kind of experiment: Protac activity at CRBN/HMGCR in 5'-GCAAGGCAGUGUAUAUUAU-3' siRNA transfected in Insig-1/Insig-2 deficient Chinese hamster SRD15 cells assessed as induction of HMGCR degradation at 1 uM after 16 hrs by immunoblotting analysis. The essentials: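 SRD15 cells (Insig-1/Insig-2-deficient CHO-7) in Medium A with 5% FBS at 37 °C, 5% CO2; transfected with negative-control or Crbn-targeting siRNA duplexes for 48 h, then given 1 μM degrader for 16 h. HMGCR by SDS-PAGE immunoblot of RIPA lysates. Knockdown efficiency checked by qRT-PCR against hamster GAPDH, comparative CT method. n = 3 independent experiments.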

In another experiment the test system is Huh-7. The experiment can be described thus: Inhibition of cholesterol biosynthesis in human HuH7 cells preincubated for 14 hrs and followed by addition of 14C-acetate and measured after 2 hrs by TL method. In kind it is functional, cell-based. The essentials:
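Sterol-depleted Huh7 cells (Medium B plus 5% lipoprotein-deficient serum) treated at varying concentrations for 14 h, pulse-labelled with ¹⁴C-acetate 1 μCi/μL for 2 h, washed, lysed in 0.1 M NaOH; lipids separated by TLC, ¹⁴C-cholesterol read by phosphorimager, DMSO set to 1.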

Experiment [8] has as its target T1, Protein cereblon/3-hydroxy-3-methylglutaryl-coenzyme A reductase (Cricetulus griseus). Kind of experiment: Protac activity at CRBN/HMGCR in Insig-1/Insig-2 deficient Chinese hamster SRD15 cells assessed as HMGCR level at 0.1 uM after 16 hrs by immunoblotting analysis (reference value: 1). The essentials: as §1
Target sequence in this assay (G3H338 1-445 partner): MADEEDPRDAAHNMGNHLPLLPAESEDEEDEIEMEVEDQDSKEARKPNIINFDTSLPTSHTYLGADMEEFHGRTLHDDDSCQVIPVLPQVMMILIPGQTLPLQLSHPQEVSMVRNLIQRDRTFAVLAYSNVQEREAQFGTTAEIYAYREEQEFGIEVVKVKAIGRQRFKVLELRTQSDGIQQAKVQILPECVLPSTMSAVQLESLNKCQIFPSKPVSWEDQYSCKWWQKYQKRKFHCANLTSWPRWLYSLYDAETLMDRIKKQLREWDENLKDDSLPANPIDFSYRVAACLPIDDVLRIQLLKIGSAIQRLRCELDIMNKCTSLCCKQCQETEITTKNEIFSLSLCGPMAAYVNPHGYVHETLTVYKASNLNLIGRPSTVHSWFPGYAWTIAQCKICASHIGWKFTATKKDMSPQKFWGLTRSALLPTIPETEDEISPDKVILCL
Target sequence in this assay (P00347 whole entry): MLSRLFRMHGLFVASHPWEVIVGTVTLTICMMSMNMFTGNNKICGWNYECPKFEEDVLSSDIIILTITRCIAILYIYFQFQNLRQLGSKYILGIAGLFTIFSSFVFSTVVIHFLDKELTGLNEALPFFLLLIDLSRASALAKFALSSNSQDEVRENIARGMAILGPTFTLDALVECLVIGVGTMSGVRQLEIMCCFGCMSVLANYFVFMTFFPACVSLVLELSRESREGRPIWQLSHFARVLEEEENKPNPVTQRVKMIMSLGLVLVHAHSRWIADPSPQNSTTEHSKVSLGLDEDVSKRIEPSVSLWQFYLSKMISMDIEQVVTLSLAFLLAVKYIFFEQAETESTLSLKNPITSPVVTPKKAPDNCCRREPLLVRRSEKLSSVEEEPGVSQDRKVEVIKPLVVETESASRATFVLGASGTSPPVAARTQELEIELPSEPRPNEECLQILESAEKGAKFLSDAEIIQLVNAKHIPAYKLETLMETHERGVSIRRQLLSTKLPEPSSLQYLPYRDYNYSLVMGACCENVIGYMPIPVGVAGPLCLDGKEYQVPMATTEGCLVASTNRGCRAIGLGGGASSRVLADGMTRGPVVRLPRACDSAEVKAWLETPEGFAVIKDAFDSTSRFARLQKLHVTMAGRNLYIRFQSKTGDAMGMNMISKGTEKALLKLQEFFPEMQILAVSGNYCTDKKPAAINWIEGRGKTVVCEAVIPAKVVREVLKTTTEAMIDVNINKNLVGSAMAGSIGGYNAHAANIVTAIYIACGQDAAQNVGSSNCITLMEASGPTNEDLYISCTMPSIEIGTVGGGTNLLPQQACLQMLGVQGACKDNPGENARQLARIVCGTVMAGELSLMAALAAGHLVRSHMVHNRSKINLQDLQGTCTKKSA
For experiment [9] the target is unchanged. The experiment can be described thus: Protac activity at human Flag-tagged CRBN YW/AA mutant /T7-tagged HMGCR transfected in Insig-1/Insig-2 deficient Chinese hamster SRD15 cells assessed as induction of HMGCR degradation at 0.01 to 1 uM after 16 hrs by immunoblotting analysis.
Experiment [10] addresses T3, Protein cereblon/3-hydroxy-3-methylglutaryl-coenzyme A reductase (Homo sapiens). Kind of experiment: Protac activity at human Flag-tagged CRBN/T7-tagged HMGCR transfected in Insig-1/Insig-2 deficient Chinese hamster SRD15 cells assessed as induction of HMGCR degradation at 0.01 to 1 uM after 16 hrs by immunoblotting analysis. The essentials: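 SRD15 cells co-transfected with T7-HMGCR and Flag-CRBN (wild type or YW/AA mutant), then treated with DMSO or 1 μM compound for 16 h; transfected HMGCR measured by immunoblotting.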

T3 sequence (P04035 whole entry, looked up): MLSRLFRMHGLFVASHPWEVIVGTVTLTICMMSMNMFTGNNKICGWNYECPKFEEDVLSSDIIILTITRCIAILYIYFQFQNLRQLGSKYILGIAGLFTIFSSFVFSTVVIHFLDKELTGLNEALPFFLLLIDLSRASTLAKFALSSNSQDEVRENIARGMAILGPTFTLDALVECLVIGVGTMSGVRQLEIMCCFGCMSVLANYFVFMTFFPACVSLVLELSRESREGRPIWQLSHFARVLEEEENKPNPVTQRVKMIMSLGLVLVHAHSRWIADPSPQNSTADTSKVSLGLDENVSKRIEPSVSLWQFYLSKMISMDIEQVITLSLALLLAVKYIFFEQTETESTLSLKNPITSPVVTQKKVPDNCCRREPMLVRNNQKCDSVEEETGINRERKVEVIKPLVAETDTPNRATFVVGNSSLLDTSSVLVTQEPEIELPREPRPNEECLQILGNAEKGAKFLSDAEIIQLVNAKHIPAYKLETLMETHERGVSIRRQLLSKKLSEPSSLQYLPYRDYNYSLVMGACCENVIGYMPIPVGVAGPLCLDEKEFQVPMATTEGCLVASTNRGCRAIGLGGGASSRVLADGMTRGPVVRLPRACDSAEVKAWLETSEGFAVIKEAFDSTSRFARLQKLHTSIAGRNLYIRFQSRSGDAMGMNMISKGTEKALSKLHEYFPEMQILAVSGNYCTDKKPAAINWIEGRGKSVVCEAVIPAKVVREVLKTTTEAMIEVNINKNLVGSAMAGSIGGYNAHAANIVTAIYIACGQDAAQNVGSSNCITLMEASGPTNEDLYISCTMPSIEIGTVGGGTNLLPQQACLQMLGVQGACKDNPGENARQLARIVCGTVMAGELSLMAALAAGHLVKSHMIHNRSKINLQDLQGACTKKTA
T3 sequence (Q96SW2 whole entry, looked up): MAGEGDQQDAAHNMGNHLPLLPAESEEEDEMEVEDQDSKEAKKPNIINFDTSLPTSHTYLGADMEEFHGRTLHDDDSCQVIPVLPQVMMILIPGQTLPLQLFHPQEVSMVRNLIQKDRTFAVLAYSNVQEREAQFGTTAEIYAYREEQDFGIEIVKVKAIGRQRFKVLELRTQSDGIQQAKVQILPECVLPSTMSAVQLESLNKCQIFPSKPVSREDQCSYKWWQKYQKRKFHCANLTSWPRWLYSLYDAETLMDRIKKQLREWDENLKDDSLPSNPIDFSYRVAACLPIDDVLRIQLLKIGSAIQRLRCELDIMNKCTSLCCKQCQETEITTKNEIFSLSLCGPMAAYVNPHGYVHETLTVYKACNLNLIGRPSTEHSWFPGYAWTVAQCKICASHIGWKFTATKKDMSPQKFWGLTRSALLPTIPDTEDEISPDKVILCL

Take `CC(C)c1c(C(=O)Nc2ccccc2)c(-c2cccc(OCCCc3cn(CCOCCOCCOCCOCCNc4cccc5c4C(=O)N(C4CCC(=O)NC4=O)C5=O)nn3)c2)c(-c2ccc(F)cc2)n1CC[C@@H](O)C[C@@H](O)CC(=O)O` (stereo partly specified): the fold change (FC) in [1] came to 0.3; in [8], 0.6. The outcome in experiment [2], in [3] and in experiment [10] was Active. The result in [4], in [5], in experiment [7] and in experiment [9] was inactive. In [6], the Activity result was “Dose-dependent effect”. In addition, the inhibition entry with Huh-7 was “Active”.
